Screening results from PubChem BioAssay.
An excerpt weighted towards active compounds, which were near 1.9% of everything screened.
Yeast superoxide = caloric restriction mimetics inhibiting age-related superoxide in yeast. S. cerevisiae aged cells, superoxide DHE fluorescence; active compounds read low. superoxide response (% of plate mean), % at 10 µM. hit rate 0.18% among 330,000. AID 2690;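 active means superoxide response under a set limit, about three screen SD below normal, cut at about 65% in these data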;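 further: yeast aged for seven days with compound at 30 °C before DHE staining; 100% = average MFI of all compound-treated wells on the plate with controls excluded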
MIN6 prolif = inducers of beta-cell replication in MIN6 cells | AID 2380 | MIN6 cells proliferation, ATPlite luminescence, 48 h; cells starved in 0.2% serum; 100% = growth in 10% serum | proliferation, % at 10 µM | hit rate 0.29% among 330,000;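 active means compounds whose signal lies at least 3.5 SD above the mean of all wells on their plate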;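 further: 0% = DMSO-treated cells in low-serum medium and 100% = 10% serum control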
Rev-erbA mod = modulators of human Rev-erb alpha DNA binding | Rev-erbα–FITC-DNA binding, fluorescence polarization, 90 min | activity, % at 10 µM | hit rate 0.79% among 370,000;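 active means activity above about 14%, limit read from the data; passing the limit was not always enough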;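 further: 0% = DMSO wells with 35 nM protein and 100% = DMSO wells with 750 nM protein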
Rce1 inh = yeast Ras-converting enzyme inhibition. Q03530. yeast membranes, quenched prenylated peptide cleavage fluorescence. calls only. hit rate 0.27% among 290,000. AID 2563;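 active means fall in fluorescence gain of 50% or more versus controls, with final raw signal at or below 3038400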;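 further: plate controls were neutral control wells for no effect and wells lacking membranes for full effect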
Target sequence (Q03530 whole entry, looked up): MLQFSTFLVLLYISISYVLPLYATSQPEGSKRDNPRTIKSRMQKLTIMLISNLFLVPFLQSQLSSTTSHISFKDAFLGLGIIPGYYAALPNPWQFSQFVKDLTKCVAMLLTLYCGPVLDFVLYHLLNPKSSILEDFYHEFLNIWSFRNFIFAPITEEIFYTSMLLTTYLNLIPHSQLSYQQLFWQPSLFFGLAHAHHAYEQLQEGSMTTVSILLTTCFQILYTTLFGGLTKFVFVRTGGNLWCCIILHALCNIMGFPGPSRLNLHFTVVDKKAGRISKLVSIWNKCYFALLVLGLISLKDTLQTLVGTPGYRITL
UCH37 inh = inhibitors of human deubiquitinating enzyme UCH37 | inhibition, % (concentration not given with the values) | Q9Y5K5 | hit rate 0.33% among 330,000 | purified proteasome/UCH37, Ub-AMC cleavage fluorescence;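 active means mean inhibition over replicate wells above about 20%, limit read from the data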;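 further: 0% = compound-free wells with enzyme and 100% = wells lacking proteasome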
Target sequence (Q9Y5K5 whole entry, looked up): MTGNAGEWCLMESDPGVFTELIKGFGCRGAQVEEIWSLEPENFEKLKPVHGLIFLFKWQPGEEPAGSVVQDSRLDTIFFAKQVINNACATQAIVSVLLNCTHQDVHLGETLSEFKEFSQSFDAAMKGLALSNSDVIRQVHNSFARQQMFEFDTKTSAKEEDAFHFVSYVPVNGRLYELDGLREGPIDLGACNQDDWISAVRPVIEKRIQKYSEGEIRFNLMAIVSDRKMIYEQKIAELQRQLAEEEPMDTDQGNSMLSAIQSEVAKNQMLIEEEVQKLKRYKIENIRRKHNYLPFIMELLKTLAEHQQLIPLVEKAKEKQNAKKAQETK
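Material: human UCH37 enzyme supplied as purified proteasome complex / Amount: 0.15 nM proteasome as dispensed / Buffer or medium: pH 7.4 Tris-HCl (50 mM) with ovalbumin, ATP-MgCl2, DTT / Times: preincubation 30 min, reaction 25 min, room temperature / Technique: AMC fluorescence from Ub-AMC cleavage, excitation 355 nm, emission 460 nm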
PG9 Ab binder = small molecules binding HIV-1 gp120 antibody PG9. TR-FRET gp120-PG9 antibody binding. AID 624416. hit rate 0.43% among 360,000. inhibition, % at 6.7 µM; in the data active means inhibition above about 8.5%
NR1D1 mod conf = Rev-erb alpha (human) modulation, hit confirmation; shares compounds with Rev-erbA mod; Rev-erb alpha FITC-DNA binding, fluorescence polarization, 90 min; activation, % at 25 µM; hit rate 61% among 3,000;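 active means activation at or above a set limit, or at least 3 SD above the negative control mean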;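 further: 0% = 35 nM protein with DMSO and 100% = 750 nM protein high control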
RORg counter = counter-screen for Rev-erb alpha modulators: RORgamma DNA binding | shares compounds with Rev-erbA mod | purified RORgamma protein-FITC-DNA binding, fluorescence polarization | IC50, µM | hit rate 8% among 910 | AID 1259320;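 active means Compounds whose fitted half-maximal concentration for disrupting protein-DNA binding is below 10 micromolar; the record names Rev-erb in its text, so the target is in doubt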
* = called active by the depositor; i = inactive; x = not tested or not shown; ! = a repeat was not active.

SMILES	Yeast superoxide	MIN6 prolif	Rev-erbA mod	Rce1 inh	UCH37 inh	PG9 Ab binder	NR1D1 mod conf	others
Cc1cc(C=NNc2ccc([N+](=O)[O-])cn2)c(C)n1-c1ccccc1	x	x	x	x	6	x	x
N#C/C(=C(/O)CSc1ccccn1)c1nc2ccccc2s1	82	-5	0	i	16	0	x
O=C(Nc1ccc2oc(-c3ccccc3F)nc2c1)c1ccc2c(c1)OCCO2	101	-4	15*	i	-24	-1	12
Cc1ccc(C(=O)Oc2ccc(-c3nccc(-c4ccccn4)n3)cc2)cc1	98	-2	20*	i	2	1	15
COc1ccc(Nc2nc(NN=Cc3ccc(N(C)C)cc3)nc(C)c2[N+](=O)[O-])cc1	x	x	x	x	6	x	x
COc1ccc(NC(=O)c2cc(-c3ccc4c(c3)OCO4)on2)cc1	126	-4	33*	i	-35	-2	1
COc1ccc(-c2nc3c(c(=O)[nH]c(=O)n3Cc3ccccc3)n2Cc2ccccc2)cc1	103	-6	9	i	-19	-3	x
CCOc1ccc(N2CC(C(=O)NN=Cc3sccc3C)CC2=O)cc1 (stereo not given)	x	x	x	x	9	x	x
Cc1ccc(N(Cc2cc3ccc(C)cc3[nH]c2=O)S(=O)(=O)c2ccccc2)cc1	129	-4	34*	i	-2	-1	19*
COC(=O)[C@@]12CCCCN1[C@H](c1ccc(-c3cc(C(C)=O)cs3)c(OC)c1)[C@H]1C(=O)N(C)C(=O)[C@H]12	108	1	41*	x	-17	-3	34*
CCc1nc2oc3ccc(C)cc3c(=O)c2cc1C(=O)OC	102	x	30*	i	-13	-2	27*
Fc1cccc2sc(Nc3nc4cc5c(cc4s3)OCCO5)nc12	95	1	34*	i	x	-2	35*	RORg counter=>40
Cc1cc(SCC(=O)NN=Cc2ccc(C(=O)O)cc2)nc2ccccc12	x	x	x	x	8	x	x
NC(=O)C1CCN(C2=C(NS(=O)(=O)c3ccccc3)C(=O)c3ccccc3C2=O)CC1	107	0	-1	i	16	-12	x
CC(=NNc1ccc(Cl)c(C(=O)O)c1)c1ccc(Br)s1	x	x	x	x	10	x	x
Cc1onc(-c2c(F)cccc2Cl)c1C(=O)Nc1sc2c(c1C#N)CCC(C(C)(C)C)C2 (stereo not given)	103	-5	27*	i	-17	-2	20*
CCCCCNC(=O)c1ccc2c(=O)n(CCCOCC)c(=S)[nH]c2c1	102	-4	1	i	3	-2	x
Cc1ccc(C=NNC(=O)CSc2nc3ccccc3[nH]2)o1	x	x	x	x	-1	x	x
O=C(Nc1cccnc1Cl)c1cc(-c2ccc(Br)cc2)on1	100	-2	23*	i	2	3	-4
Cn1c(=O)[nH]c(=O)c2c1nc(NN=C/C(Br)=C/c1ccccc1)n2CCO	x	x	x	x	2	x	x
CCOc1ccc(-n2cc(C(=O)Nc3cccc(C)n3)c3cc(OC)c(OC)cc3c2=O)cc1	102	-1	35*	i	1	1	12
CN(C)c1ccc(C#Cc2ccc3cc(CCCO)oc(=O)c3c2)cc1	107	-6	28*	x	3	2	6
COc1ccccc1N(C)S(=O)(=O)c1ccc(Cl)c(C(=O)OCc2c(C)noc2C)c1	113	-2	18*	x	2	0	17
Cc1ccc2nsnc2c1NC(=O)c1sc2ccccc2c1Cl	89	0	31*	i	-77	5	32*	RORg counter=>40
CC(C)c1ccc(NC(=O)CSc2nc(-c3ccccc3F)nc3nc[nH]c23)cc1	103	0	34*	i	-1	-2	18*
SMILES	Yeast superoxide	MIN6 prolif	Rev-erbA mod	Rce1 inh	UCH37 inh	PG9 Ab binder	NR1D1 mod conf	others
CCOC(=O)c1c(C2CC2)csc1NC(=O)COC(=O)c1cnc(Cl)c(Cl)c1	94	0	81*	i	0	-1	80*	RORg counter=>40
COC(=O)c1ccc2nc(NC(=O)C3CCCCC3)sc2c1	95	-4	17*	i	2	-3	19*
Cc1cc(-c2nnc3sc(-c4ccc(Cl)cc4Cl)nn23)n[nH]1	96	-4	45*	i	0	6	40*	RORg counter=>40
c1ccc(Sc2cnc3ccccc3n2)cc1	90	-2	20*	i	1	4	22*
CCn1c2ccccc2c2cc(C3C(C#N)=C(C)NC(C)=C3C#N)ccc21	122	0	102*	i	-174	-1	63*	RORg counter=>40
COc1ccc(CC(=O)Nc2cc(C)c3c(=O)oc4ccccc4c3n2)cc1	105	5	41*	i	4	0	32*	RORg counter=>40
CCCCCCSc1ccc(-c2nc3cc(C)ccn3c2NC2CCCCC2)cc1	82	-6	20*!	x	-405	2	-2
CCC(=O)NN=C(C)CC(=O)Nc1ccc(F)cc1	x	x	x	x	-1	x	x
Nc1nonc1-n1nnc(C(=O)NN=Cc2ccccc2F)c1-c1cccs1	x	x	x	x	2	x	x
CCCn1c(N)c(C(=O)CSc2nc(C)nc3sc(C)c(C)c23)c(=O)[nH]c1=O	111	-1	35*	i	2	0	61*	RORg counter=i
O=C1/C(=C\c2c(NCCOCCO)nc3ccccn3c2=O)SC(=S)N1Cc1ccco1	112	-1	33*	i	x	-2	11
COc1cc(C(=O)NN=c2sc3ccccc3n2C)cc(OC)c1OC	x	x	x	x	2	x	x
COc1ccc(C=NN=C2CC(C)(C)Cc3n[nH]c(=O)cc32)cc1	x	x	x	x	4	x	x
COc1cccc(OC)c1-c1nn2c(-c3cc(-c4ccccc4)n[nH]3)nnc2s1	116	-1	65*	i	x	-17	83*	RORg counter=>40
CCCC1=Nc2cc(C(=O)NCCCN3CCN(C)CC3)ccc2Sc2ccccc21	82	-5	-4	i	4	1	x
C/C(C=NNC(=O)c1nnn(-c2nonc2N)c1CN(C)C)=C\c1ccco1	x	x	x	x	11	x	x
CCC(=NNC(=O)c1ccc(Br)cc1)c1ccc(OCCN2CCOCC2)cc1	x	x	x	x	3	x	x
CC(C)Nc1ccc(Nc2ccnc3cc4ccccc4cc23)cc1	127	-6	-11	i	10	-14	x
COc1ccc(-c2cc(C(=O)OCC(=O)c3c(N)n(C)c(=O)n(C)c3=O)c3ccccc3n2)cc1	107	-1	30*	i	-210	0	19*
Fc1ccccc1C=NNc1nc(N2CCCCC2)nc(N2CCCCC2)n1	x	x	x	x	8	x	x
